{"data": "Published values pooled from the literature", "cell line": "HCT-116", "observed": "cell growth or viability", "note": "Lines come from different studies, so protocols differ."}
{"Compound": "O=C1CS/C(=N\\c2ccccc2Cl)N1c1nnc(-c2ccc(C(F)(F)F)cc2/N=C2\\SCC(=O)N2c2ccccc2Cl)s1", "assay": "MTT", "IC50": "57.9 µM"}
{"Compound": "O=[N+]([O-])c1cc(Br)c(O)c(C=NNc2ccc(C(F)(F)F)cc2)c1", "assay": "MTT", "setting": "24 h", "IC50": "9.42 µM"}
{"Compound": "COc1ccc(N(Cc2nc(-c3ccc(F)cc3)cs2)C(=O)CCCCCC(=O)NO)cc1", "assay": "MTT", "setting": "72 h", "IC50": "3.2 µM"}
{"Compound": "c1ccc2c(c1)ncn2Cn1cncn1", "assay": "MTT", "setting": "24 h", "IC50": "102 µM"}
{"Compound": "CC(=O)OC[C@H]1O[C@@H](n2cc(Cn3c(C(=O)/C=C/c4ccc(F)cc4)nc4ccccc43)nn2)[C@H](OC(C)=O)[C@@H](OC(C)=O)[C@H]1OC(C)=O", "assay": "LDH", "setting": "48 h", "IC50": "6.49 µM"}
{"Compound": "Cc1cccc(N=C2C(=O)N(Cc3ccc(Br)cc3)c3ccccc32)c1", "assay": "MTT", "setting": "48 h", "IC50": "8.21 µM"}
{"Compound": "c1ccc(Cn2nc(-c3ncc(-c4ccccc4)s3)c3ccccc32)cc1", "setting": "48 h", "IC50": "50.6 µM"}
{"Compound": "O=c1cc(OCc2cc(-c3ccc(Cl)cc3Cl)no2)c2ccccc2o1", "assay": "MTS", "setting": "72 h", "IC50": "> 100 µM"}
{"Compound": "Cc1cc2c(C(N)=O)cccc2n1-c1nc2c(c(NCc3ccccc3O)n1)CCCN2", "assay": "ATP luminescence", "setting": "72 h", "IC50": "5 µM"}
{"Compound": "CCC(C(=O)N1C(=O)C(=Nc2ccc(Cl)cc2Br)c2ccccc21)c1ccccc1 (centres unmarked)", "assay": "MTT", "setting": "48 h", "IC50": "30.9 µM"}
{"Compound": "COc1cccc(-c2cc(NCc3ccc4c(c3)OCO4)nc(N)n2)c1", "setting": "72 h", "IC50": "0.347 µM"}
{"Compound": "Cc1cc(NS(=O)(=O)c2ccc(NC(=O)/C(C#N)=C/c3cccnc3)cc2)no1", "assay": "MTT", "setting": "48 h", "IC50": "> 200 µM"}
{"Compound": "N#Cc1ccc(-c2cc(CNc3cccc4cccnc34)on2)cc1", "assay": "MTS", "setting": "72 h", "IC50": "> 100 µM"}
{"Compound": "O=C1Nc2ccccc2C1=Nc1cccc(Cl)c1", "assay": "MTT", "setting": "48 h", "IC50": "> 100 µM"}
{"Compound": "COc1ccc2c(-c3ncc(-c4ccccc4)o3)nn(Cc3ccccc3)c2c1", "setting": "48 h", "IC50": "80.9 µM"}
{"Compound": "O=C(CSc1nc2ccccc2s1)N/N=C/c1ccc(OCC(=O)Nc2ccc(Br)cc2)cc1", "assay": "MTS", "setting": "72 h", "IC50": "> 100 µM"}
{"Compound": "COc1cccc2c1C(=O)c1c(O)c3c(c(O)c1C2=O)C[C@@](O)(C(=O)CO)C[C@@H]3O[C@H]1C[C@H](N)[C@H](O)[C@H](C)O1", "assay": "MTT", "IC50": "41.2 µM"}
{"Compound": "C#CCn1c(C2CC(c3ccc(F)cc3)=NN2C(C)=O)nc2ccccc21 (centres unmarked)", "assay": "LDH", "setting": "48 h", "IC50": "6.85 µM"}
{"Compound": "Cc1cccc(N=C2C(=O)N(Cc3cccc(Cl)c3)c3ccccc32)c1", "assay": "MTT", "setting": "48 h", "IC50": "7.13 µM"}
{"Compound": "Cc1noc(-c2nn(Cc3ccc(Cl)cc3Cl)c3ccccc23)n1", "setting": "48 h", "IC50": "192 µM"}
{"Compound": "O=[N+]([O-])c1ccc(O)c(C=NNc2ccc(Cl)cc2)c1", "assay": "MTT", "setting": "24 h", "IC50": "11 µM"}
{"Compound": "S=C(N/N=C/c1cccc2cc3ccccc3nc12)Nc1ccccc1", "assay": "MTT", "setting": "48 h", "IC50": "> 50 µM"}
{"Compound": "COc1cc([C@@H]2c3cc4c(cc3[C@@H](O[C@@H]3O[C@@H]5CO[C@@H](C)O[C@H]5[C@H](O)[C@H]3O)[C@H]3COC(=O)[C@H]23)OCO4)cc(OC)c1O", "assay": "SRB", "setting": "72 h", "IC50": "2.4 µM"}
{"Compound": "Cc1cc2c(C(N)=O)cccc2n1-c1nc2c(c(NCc3cccnc3)n1)CCCN2", "assay": "ATP luminescence", "setting": "72 h", "IC50": "1 µM"}
{"Compound": "O=C(C=Cc1cccs1)c1ccc(OCCCCOc2ccc(C(=O)C=Cc3cccs3)cc2)cc1", "assay": "MTT", "setting": "48 h", "IC50": "356 µM"}
{"Compound": "CC1(P2(=O)CCCCC2)CCCCC1", "assay": "MTT", "setting": "72 h", "IC50": "69.3 µM"}
{"Compound": "CC(C)c1cccc(C(C)C)c1N=C1C(=O)N(Cc2ccc(Br)cc2)c2ccccc21", "assay": "MTT", "setting": "48 h", "IC50": "37.4 µM"}
{"Compound": "Cc1cc2c(C(=O)O)cccc2n1-c1nc2c(c(NCc3ccccc3)n1)CCCN2", "assay": "ATP luminescence", "setting": "72 h", "IC50": "0.4 µM"}
{"Compound": "CC(C)c1ccc(/C=C2\\N=C(SCC(=O)O)N(c3ccccc3)C2=O)cc1", "assay": "MTT", "IC50": "44.3 µg/mL"}
{"Compound": "Cc1cc(C)n(Cn2ccnc2)n1", "assay": "MTT", "setting": "24 h", "IC50": "21.3 µM"}
{"Compound": "Cc1cc(NS(=O)(=O)c2ccc(NC(=O)/C(C#N)=C/c3ccc(N4CCCC4)cc3)cc2)no1", "assay": "MTT", "setting": "48 h", "IC50": "98.6 µM"}
{"Compound": "COc1ccc(N(Cc2csc(-c3ccc(Br)cc3)n2)C(=O)CCCCCC(=O)NO)cc1", "assay": "MTT", "setting": "72 h", "IC50": "2.21 µM"}
{"Compound": "COc1cccc(NC(=S)N/N=C/c2cccc3cc4ccccc4nc23)c1", "assay": "MTT", "setting": "48 h", "IC50": "49.6 µM"}
{"Compound": "O=C1CS/C(=N\\c2cc(C(F)(F)F)ccc2-c2nnc(N3C(=O)CS/C3=N\\c3ccc(Cl)cc3)s2)N1c1ccc(Cl)cc1", "assay": "MTT", "IC50": "46.2 µM"}
{"Compound": "COc1ccc(CNC(=O)Cn2cc(COc3ncnc4[nH]cnc34)nn2)cc1", "assay": "MTT", "IC50": "> 100 µM"}
{"Compound": "Clc1ccc(-c2cc(CNc3cccc4cccnc34)on2)c(Cl)c1", "assay": "MTS", "setting": "72 h", "IC50": "> 100 µM"}
{"Compound": "O=P1(C2CCCCC2)CCCCC1", "assay": "MTT", "setting": "72 h", "IC50": "13.8 µM"}
{"Compound": "Cc1cccc(N=C2C(=O)Nc3ccccc32)c1", "assay": "MTT", "setting": "48 h", "IC50": "> 100 µM"}
{"Compound": "CC(C)CNC(=S)N/N=C/c1cccc2cc3ccccc3nc12", "assay": "MTT", "setting": "48 h", "IC50": "> 50 µM"}
{"Compound": "C=CCN1C(=O)C(=Nc2cccc(C)c2)c2ccccc21", "assay": "MTT", "setting": "48 h", "IC50": "> 100 µM"}
{"Compound": "CN1CCc2c(c3ccccc3n2Cc2ccc(C(=O)NO)cc2)C1", "assay": "CCK-8", "setting": "48 h", "IC50": "12 µM"}
{"Compound": "O=C1CS/C(=N\\c2cc(C(F)(F)F)ccc2-c2nnc(N3C(=O)CS/C3=N\\c3ccc(-c4ccccc4)cc3)s2)N1c1ccc(-c2ccccc2)cc1", "assay": "MTT", "IC50": "92.3 µM"}
{"Compound": "O=C(O)c1nn(Cc2ccc(Cl)cc2Cl)c2ccccc12", "setting": "48 h", "IC50": "247 µM"}
{"Compound": "O=[N+]([O-])c1cc(Br)c(O)c(C=NNc2ccc(Cl)cc2)c1", "assay": "MTT", "setting": "24 h", "IC50": "16.6 µM"}
{"Compound": "O=C(C=Cc1ccc(OCCCCOc2ccc(C=CC(=O)c3cccs3)cc2)cc1)c1cccs1", "assay": "MTT", "setting": "48 h", "IC50": "278 µM"}
{"Compound": "N#Cc1ccc(-c2cc(COc3cc(=O)oc4ccccc34)on2)cc1", "assay": "MTS", "setting": "72 h", "IC50": "> 100 µM"}
{"Compound": "CN1CCC(NC2CCc3[nH]c4c(C(N)=O)ccc(-c5ccccc5Cl)c4c3C2)CC1 (centres unmarked)", "setting": "96 h", "IC50": "0.00023 µM"}
{"Compound": "CC(C)c1ccc(/C=C2\\NC(=S)N(c3ccccc3)C2=O)cc1", "assay": "MTT", "IC50": "63.2 µg/mL"}
{"Compound": "O=c1cc(OCc2cc(-c3ccccn3)no2)c2ccccc2o1", "assay": "MTS", "setting": "72 h", "IC50": "> 100 µM"}
{"Compound": "OCn1ccnc1", "assay": "MTT", "setting": "24 h", "IC50": "10.7 µM"}
{"Compound": "Cc1cc2c(C(N)=O)cccc2n1-c1nc2c(c(NCc3cccc(O)c3)n1)CCCN2", "assay": "ATP luminescence", "setting": "72 h", "IC50": "0.7 µM"}
{"Compound": "COc1cccc(N=C2SCC(=O)N2c2nnc(-c3ccc(C(F)(F)F)cc3N=C3SCC(=O)N3c3cccc(OC)c3)s2)c1", "assay": "MTT", "IC50": "71.4 µM"}
{"Compound": "FC(F)(F)c1ccc(-c2noc(-c3nn(Cc4ccc(Cl)cc4Cl)c4ccccc34)n2)cc1", "setting": "48 h", "IC50": "137 µM"}
{"Compound": "COC(=O)c1ccc2c(c1)NC(=O)/C2=C(\\Nc1ccc(N(C)C(=O)CN2CCN(C)CC2)cc1)c1ccccc1", "assay": "MTT", "setting": "24 h", "IC50": "1.88 µM"}
{"Compound": "FC(F)(F)c1ccc(-c2cc(COc3cc(C(F)(F)F)nc4ccccc34)on2)cc1", "assay": "MTS", "setting": "72 h", "IC50": "> 100 µM"}
{"Compound": "Cc1ccc(CN2C(=O)C(=Nc3c(C(C)C)cccc3C(C)C)c3ccccc32)cc1", "assay": "MTT", "setting": "48 h", "IC50": "30.9 µM"}
